Experimental data from ChEMBL document CHEMBL1136784, “Synthesis and biological evaluation of 14-alkoxymorphinans. 18. N-substituted 14-phenylpropyloxymorphinan-6-ones with unanticipated agonist properties: extending the scope of common structure-activity relationships” (J Med Chem, 2003).
pKi: −log10 of the molar value. Where “and” joins values, the source holds several entries; their conditions need not be identical. Identical values can stand only once.

Tests used:
[1] = target: Opioid receptors; mu and delta (Mus musculus) (UniProt P42866+P32300); experiment: In vivo antinociceptive activity was determined upon subcutaneous administration in the mouse paraphenylquinone writhing test; assay type: functional, organism-based
Summary of the method: (§1)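 Male ICR mice weighing 20-30 g, each animal tested only once. Drugs were given subcutaneously at a minimum of 3 doses, with 6-10 mice per dose. Assay procedures followed earlier published methods and their modifications.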

[2] = In vivo antinociceptive activity was determined upon subcutaneous administration in the mouse tail-flick test; assay type: functional; conditions: sc; summary of the method: as §1
[3] = target: Delta-type opioid receptor (Rattus norvegicus, UniProt P33533); experiment: In vitro binding affinity at opioid receptor delta 1 was determined in C6 rat glioma cells using [3H]Ile5,6 deltorphin II; assay type: cell-based
Mu-type opioid receptor = Mu-type opioid receptor (Rattus norvegicus, UniProt P33535); experiment: In vitro binding affinity at opioid receptor mu 1 was determined in C6 rat glioma cells using [3H]DAMGO; assay type: cell-based
[4] = target: Kappa-type opioid receptor (Homo sapiens, UniProt P41145); experiment: biochemical; assay type: cell-based, CHO
[5] = Selectivity ratio was determined; parameters: reference not given here

Sequence of Opioid receptors; mu and delta (Mus musculus) (P32300 whole entry, looked up): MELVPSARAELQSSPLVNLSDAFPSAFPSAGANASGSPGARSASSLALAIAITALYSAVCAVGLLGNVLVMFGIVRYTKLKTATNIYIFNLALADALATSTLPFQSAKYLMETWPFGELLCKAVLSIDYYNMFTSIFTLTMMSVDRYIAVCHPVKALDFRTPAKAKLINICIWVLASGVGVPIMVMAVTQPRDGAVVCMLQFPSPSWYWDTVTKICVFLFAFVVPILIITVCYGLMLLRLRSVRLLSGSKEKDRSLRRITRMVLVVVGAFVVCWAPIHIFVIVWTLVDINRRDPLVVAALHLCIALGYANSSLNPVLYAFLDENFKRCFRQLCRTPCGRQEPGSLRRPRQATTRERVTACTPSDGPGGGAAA
Sequence of Opioid receptors; mu and delta (Mus musculus) (P42866 whole entry, looked up): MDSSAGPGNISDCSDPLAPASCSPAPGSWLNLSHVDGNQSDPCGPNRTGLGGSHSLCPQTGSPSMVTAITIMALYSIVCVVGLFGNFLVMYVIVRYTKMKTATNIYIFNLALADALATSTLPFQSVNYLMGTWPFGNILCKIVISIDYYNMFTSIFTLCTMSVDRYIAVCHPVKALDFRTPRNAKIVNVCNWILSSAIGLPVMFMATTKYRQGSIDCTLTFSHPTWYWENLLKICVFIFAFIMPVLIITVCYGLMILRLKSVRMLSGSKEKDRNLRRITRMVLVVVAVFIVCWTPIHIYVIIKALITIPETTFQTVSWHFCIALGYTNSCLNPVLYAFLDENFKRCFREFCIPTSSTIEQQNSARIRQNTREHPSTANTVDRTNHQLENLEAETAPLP
Sequence of Delta-type opioid receptor (P33533 whole entry): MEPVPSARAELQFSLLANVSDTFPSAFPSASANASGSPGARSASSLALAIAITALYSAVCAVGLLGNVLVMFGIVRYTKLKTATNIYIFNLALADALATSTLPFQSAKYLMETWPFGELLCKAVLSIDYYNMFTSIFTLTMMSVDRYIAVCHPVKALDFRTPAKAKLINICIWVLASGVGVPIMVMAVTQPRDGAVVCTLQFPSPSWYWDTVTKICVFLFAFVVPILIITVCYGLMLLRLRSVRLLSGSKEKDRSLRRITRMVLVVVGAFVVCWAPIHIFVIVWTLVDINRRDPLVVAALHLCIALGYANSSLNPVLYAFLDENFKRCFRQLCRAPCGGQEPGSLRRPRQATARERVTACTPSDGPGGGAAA
Sequence of Kappa-type opioid receptor (P41145 whole entry): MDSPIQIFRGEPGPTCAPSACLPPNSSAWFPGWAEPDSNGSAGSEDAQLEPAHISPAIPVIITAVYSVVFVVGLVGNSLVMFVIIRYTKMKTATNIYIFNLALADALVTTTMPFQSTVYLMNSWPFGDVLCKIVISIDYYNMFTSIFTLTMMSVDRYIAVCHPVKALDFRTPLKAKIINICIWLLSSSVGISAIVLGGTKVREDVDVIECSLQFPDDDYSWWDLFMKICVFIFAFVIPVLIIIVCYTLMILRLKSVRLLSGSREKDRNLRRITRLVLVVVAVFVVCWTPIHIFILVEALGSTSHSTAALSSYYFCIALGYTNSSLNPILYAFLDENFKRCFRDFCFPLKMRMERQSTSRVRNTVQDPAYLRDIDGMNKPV
Sequence of Mu-type opioid receptor (P33535 whole entry): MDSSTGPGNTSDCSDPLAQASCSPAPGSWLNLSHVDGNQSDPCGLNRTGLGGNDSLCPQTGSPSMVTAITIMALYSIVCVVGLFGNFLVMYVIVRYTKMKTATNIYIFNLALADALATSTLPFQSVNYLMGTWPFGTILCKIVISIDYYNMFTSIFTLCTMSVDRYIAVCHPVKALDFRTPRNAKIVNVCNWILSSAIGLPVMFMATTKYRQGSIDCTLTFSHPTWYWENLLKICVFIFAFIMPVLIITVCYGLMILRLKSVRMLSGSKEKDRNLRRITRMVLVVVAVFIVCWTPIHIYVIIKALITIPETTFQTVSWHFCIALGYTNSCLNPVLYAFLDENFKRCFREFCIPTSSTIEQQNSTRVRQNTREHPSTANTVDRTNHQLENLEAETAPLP

Row | Compound | ED50 [1] [µg/kg] | ED50 [2] [µg/kg] | pKi [3] | pKi (Mu-type opioid receptor) | pKi [4] | Ratio [5]
1 | CO[C@@]12CCC(=O)[C@]3(C)Oc4c(O)ccc5c4[C@@]31CCN(C)[C@@H]2C5 | 9 | 30 | 7.39 | 10.64 | 6.52 | –
2 | C=CCN1CC[C@]23c4c5ccc(O)c4O[C@H]2C(=O)CC[C@@]3(OCCCc2ccccc2)[C@H]1C5 | – | 6 | 9.59 | – | 9.96 | –
3 | COc1ccc2c3c1O[C@H]1C(=O)CC[C@@]4(OCCCc5ccccc5)[C@@H](C2)N(CCc2ccccc2)CC[C@]314 | – | 80 | – | – | – | –
4 | CCCN1CC[C@]23c4c5ccc(O)c4O[C@H]2C(=O)CC[C@@]3(OCCCc2ccccc2)[C@H]1C5 | 0.9 | 2 | 9.03 | 10.05 | 9.43 | 4.11 and 10.3
5 | O=C1CC[C@@]2(OCCCc3ccccc3)[C@H]3Cc4ccc(O)c5c4[C@@]2(CCN3CCc2ccccc2)[C@H]1O5 | – | 110 | – | – | – | –
6 | COc1ccc2c3c1O[C@H]1C(=O)CC[C@@]4(OCCCc5ccccc5)[C@@H](C2)N(CC2CCCO2)CC[C@]314 (stereo partly specified) | – | 760 | 8.21 | 8.42 | 7.21 | –
7 | O=C1CC[C@@]2(OCCCc3ccccc3)[C@H]3Cc4ccc(O)c5c4[C@@]2(CCN3CC2CCC2)[C@H]1O5 | – | 8 | 9.34 | 9.60 | 9.31 | 1.96 and 1.84
8 | O=C1CC[C@@]2(OCCCc3ccccc3)[C@H]3Cc4ccc(O)c5c4[C@@]2(CCN3CC2CC2)[C@H]1O5 | 6 | 3 | – | – | 9.39 | –
9 | CN1CC[C@]23c4c5ccc(O)c4O[C@H]2[C@@H](O)C=C[C@H]3[C@H]1C5 [MORPHINE] | 400 | 1900 | – | – | – | –
10 | O=C1CC[C@@]2(OCCCc3ccccc3)[C@H]3Cc4ccc(O)c5c4[C@@]2(CCN3CC2CCCO2)[C@H]1O5 (stereo partly specified) | 2 | 7 | 10.05 | 9.70 | 10.10 | 0.4 and 0.45
